The record followed here is ChEMBL document CHEMBL4017491, “Phthalazino[1,2-b]quinazolinones as p53 Activators: Cell Cycle Arrest, Apoptotic Response and Bak-Bcl-xl Complex Reorganization in Bladder Cancer Cells” (J Med Chem, 2017).

In experiment [1] the test system is Escherichia coli. The experiment in a line: Induction of DNA damage in Escherichia coli pBR322 DNA assessed as effect on mobility rate at 5 uM after 1 hr by DNA relaxation assay. The method, boiled down: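 pBR322 plasmid DNA incubated 1 h with compound over 1−10 μM in 5 mM Tris-HCl, 50 mM NaCl, pH 7.2. Samples run on 1.5% agarose gel, stained with 0.5 μg·mL−1 ethidium bromide; conformation and migration rate compared with 1% DMSO plus plasmid (negative control) and ethidium bromide plus plasmid (positive control).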

For experiment [2], the system named is T-24. Briefly: Effect on p53 protein expression in human T24 cells at 10 uM after 24 hrs by Western blot analysis. It is filed as functional, cell-based. An outline of the steps: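 T24 cells (3 × 10^5 per well) grown to 85–95% confluence, then exposed 24 h to 0–10 μM. Whole-cell extracts run on SDS-PAGE and blotted to nitrocellulose. Probed with the indicated antibodies and AP-linked anti-rabbit IgG, with ECL detection. Blots stripped and reprobed for β-actin as loading control.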
Background: Immunoblotting shows a protein as a band on a membrane.

The source made the active and inactive calls. The calls are words filed in the database; no cut-off is given here.

On to `CC[n+]1c(-c2ccccc2)c2cc(N)ccc2c2ccc(N)cc21`, for which, in experiment [1], the outcome was Active.

For the molecule `COc1ccc(C2=N[C@H](c3ccc(Cl)cc3)[C@H](c3ccc(Cl)cc3)N2C(=O)N2CCNC(=O)C2)c(OC(C)C)c1`, in experiment [2], the result was inactive.
